The values that follow come from ChEMBL document CHEMBL3734668, “Evaluation of small molecule SecA inhibitors against methicillin-resistant Staphylococcus aureus” (Bioorg Med Chem, 2015).

Assay [1] has as its system Staphylococcus aureus. The assay is described as follows: Bacteriostatic activity against Staphylococcus aureus Mu50 after 24 hrs. The assay is classed as functional. The settings on record: Mu50, 24 h. Summed up:
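Broth microdilution per CLSI guidelines in LB. Inhibitor added to dilute early-log culture (OD600 ≈ 0.05), 37 °C, 250 rpm, 24 hrs. Run in triplicate in three separate experiments. MIC read as the lowest concentration with no growth.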

For assay [2], the target named is T1, Protein translocase subunit SecA 1 (Staphylococcus aureus (strain NCTC 8325)) (UniProt O06446).
T1 sequence (whole entry): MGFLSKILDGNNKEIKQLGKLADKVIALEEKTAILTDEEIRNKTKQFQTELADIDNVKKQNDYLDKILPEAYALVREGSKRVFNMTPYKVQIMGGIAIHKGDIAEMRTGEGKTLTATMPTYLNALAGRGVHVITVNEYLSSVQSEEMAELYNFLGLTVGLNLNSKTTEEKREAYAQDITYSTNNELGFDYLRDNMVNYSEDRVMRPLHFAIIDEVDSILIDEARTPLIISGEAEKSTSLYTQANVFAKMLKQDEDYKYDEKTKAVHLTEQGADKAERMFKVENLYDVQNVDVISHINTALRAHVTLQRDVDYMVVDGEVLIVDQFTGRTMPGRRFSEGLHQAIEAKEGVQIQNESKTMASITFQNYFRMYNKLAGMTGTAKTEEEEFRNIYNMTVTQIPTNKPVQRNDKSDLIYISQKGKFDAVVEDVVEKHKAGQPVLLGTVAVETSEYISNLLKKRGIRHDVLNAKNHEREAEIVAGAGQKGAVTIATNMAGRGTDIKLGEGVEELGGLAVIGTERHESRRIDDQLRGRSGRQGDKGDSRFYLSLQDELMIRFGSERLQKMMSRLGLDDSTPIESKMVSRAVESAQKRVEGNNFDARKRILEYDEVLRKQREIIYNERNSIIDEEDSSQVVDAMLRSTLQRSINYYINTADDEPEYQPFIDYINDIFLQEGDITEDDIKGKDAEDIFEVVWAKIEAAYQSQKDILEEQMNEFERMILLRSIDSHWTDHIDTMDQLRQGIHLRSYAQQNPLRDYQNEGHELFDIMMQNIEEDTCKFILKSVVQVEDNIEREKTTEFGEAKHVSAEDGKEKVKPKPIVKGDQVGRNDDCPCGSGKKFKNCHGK
In words: Binding affinity to SecA1 in Staphylococcus aureus ATCC 6538 whole cell lysate incubated for 1 hr by Streptavidin-based pull down assay. A digest of the protocol:
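Lysate precleared on streptavidin magnetic beads (4 °C, 1 hr), then rolled ±400 μM biotinylated probe at 4 °C, 1 hr. Beads washed three times, boiled in SDS buffer; SaSecA1 detected by Western blot using cross-reacting EcSecA antibody.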

The nature of assay [3]: Inhibition of Escherichia coli SecA N68 mutant ATPase activity.
Assay [4] has as its system Staphylococcus aureus. The assay is described as follows: Bacteriostatic activity against NorA deficient Staphylococcus aureus K1758. It counts as functional. A digest of the protocol: (§1)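 Broth microdilution MIC per CLSI guidance in LB, 37 °C, shaking 250 rpm, 24 hr; run in triplicate in three separate experiments. MIC taken as lowest inhibitor concentration with no growth. Compounds from DMSO stocks; untreated controls carry equal DMSO.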

Assay [5] concerns the target T2, Protein translocase subunit SecA 2 (Staphylococcus aureus (strain NCTC 8325), UniProt Q2FUW6).
T2 sequence (Q2FUW6 whole entry): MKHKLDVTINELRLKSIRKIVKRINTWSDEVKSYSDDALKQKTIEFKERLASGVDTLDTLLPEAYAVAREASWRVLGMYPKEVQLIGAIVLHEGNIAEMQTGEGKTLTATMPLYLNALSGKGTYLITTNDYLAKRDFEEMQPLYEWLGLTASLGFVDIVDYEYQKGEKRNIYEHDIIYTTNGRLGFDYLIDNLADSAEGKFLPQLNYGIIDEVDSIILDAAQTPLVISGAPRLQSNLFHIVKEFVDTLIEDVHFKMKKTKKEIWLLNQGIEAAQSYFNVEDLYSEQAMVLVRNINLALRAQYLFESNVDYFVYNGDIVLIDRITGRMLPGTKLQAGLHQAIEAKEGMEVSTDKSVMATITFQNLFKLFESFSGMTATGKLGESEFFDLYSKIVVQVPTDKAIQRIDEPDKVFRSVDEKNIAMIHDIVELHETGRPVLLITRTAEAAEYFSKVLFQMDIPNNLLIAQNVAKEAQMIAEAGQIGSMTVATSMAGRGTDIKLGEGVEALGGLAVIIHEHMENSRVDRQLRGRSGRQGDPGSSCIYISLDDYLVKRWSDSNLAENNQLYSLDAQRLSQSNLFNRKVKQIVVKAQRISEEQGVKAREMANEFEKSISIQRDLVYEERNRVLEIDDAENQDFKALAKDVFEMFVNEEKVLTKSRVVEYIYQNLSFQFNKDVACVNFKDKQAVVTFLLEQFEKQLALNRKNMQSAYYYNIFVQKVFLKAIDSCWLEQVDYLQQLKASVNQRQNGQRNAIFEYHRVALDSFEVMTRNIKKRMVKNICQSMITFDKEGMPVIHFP
The assay is described as follows: Inhibition of Staphylococcus aureus ATCC 35556 SecA2 expressed in Escherichia coli BL21-gammaDE3 assessed as reduction in intrinsic ATPase activity incubated for 3 hrs measured by malachite green colorimetric method.

Assay [6] concerns Staphylococcus aureus. The assay is described as follows: Bacteriostatic activity against Staphylococcus aureus Newman after 24 hrs. It counts as functional. A digest of the protocol: as §1
Assay [7] deals with Staphylococcus aureus. In words: Bacteriostatic activity against Staphylococcus aureus N315 after 24 hrs. It counts as functional. The settings on record: N315, 24 h. Summed up: as §1
For assay [8], the system named is Staphylococcus aureus. The assay is described as follows: Bacteriostatic activity against Staphylococcus aureus K2068 overexpressing MepA. The assay is classed as functional. A digest of the protocol: as §1
Assay [9] relates to Staphylococcus aureus. The assay is described as follows: Bacteriostatic activity against Staphylococcus aureus K2361 overexpressing NorA. It counts as functional. Summed up:
as §1

Assay [10] concerns Staphylococcus aureus. In words: Bacteriostatic activity against MepA deficient Staphylococcus aureus K2908. It counts as functional. A digest of the protocol:
as §1

The subject of assay [11] is Staphylococcus aureus. The assay is described as follows: Bacteriostatic activity against wild type Staphylococcus aureus 8325-4. It counts as functional. A digest of the protocol: as §1
The test system of assay [12] is Staphylococcus aureus. The assay is described as follows: Bacteriostatic activity against Staphylococcus aureus Mu3 after 24 hrs. The assay is classed as functional. The settings on record: Mu3, 24 h. Summed up:
as §1

Assay [13] concerns the target T3, Protein translocase subunit SecA 1 (Staphylococcus aureus (strain NCTC 8325), UniProt O06446).
T3 sequence (O06446 whole entry): T1 sequence (whole entry)
The assay is described as follows: Inhibition of Staphylococcus aureus ATCC 35556 SecA1 expressed in Escherichia coli BL21-gammaDE3 assessed as reduction in intrinsic ATPase activity incubated for 3 hrs measured by malachite green colorimetric method.

Assay [14] relates to Staphylococcus aureus. The assay is described as follows: Bacteriostatic activity against Staphylococcus aureus ATCC 6538 after 24 hrs. It counts as functional. The settings on record: ATCC 6538, 24 h.
Assay [15] has as its target T3, Protein translocase subunit SecA 1. The assay is described as follows: Inhibition of Staphylococcus aureus ATCC 35556 SecA1 liposomal ion channel activity in Xenopus laevis oocytes incubated for 3 hrs measured by recording ion current for 1 min. It counts as cell-based. Summed up: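 Xenopus laevis oocytes injected at animal pole with 50 nl containing 120 ng liposomes, 120 ng SaSecA1, 14 ng proOmpA, 2 mM ATP, 1 mM Mg(OAc)2 plus varying inhibitor. Incubated 3 hr at 23 °C, then ion current recorded continuously 1 min.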

Converted amounts (≈) assume the structure as drawn. The source made the active and inactive calls.

Broadly, the MIC is the smallest concentration in the dilution series that meets the test's criterion for growth inhibition. Low readings indicate greater potency, high ones weaker potency. In assay [1], `CN[C@@H](CC(C)C)C(=O)N[C@H]1C(=O)N[C@@H](CC(N)=O)C(=O)N[C@H]2C(=O)N[C@H]3C(=O)N[C@H](C(=O)N[C@@H](C(=O)O)c4cc(O)cc(O)c4-c4cc3ccc4O)[C@H](O)c3ccc(c(Cl)c3)Oc3cc2cc(c3O[C@H]2O[C@@H](CO)[C@H](O)[C@@H](O)[C@@H]2O[C@@H]2C[C@@](C)(N)[C@@H](O)[C@@H](C)O2)Oc2ccc(cc2Cl)[C@H]1O` displayed an MIC of 8 µg/mL (≈ 5.52 µM).
The same measure, in the same setting: then `CN(C)[C@@H]1C(O)=C(C(N)=O)C(=O)[C@@]2(O)C(O)=C3C(=O)c4c(O)cccc4[C@@](C)(O)[C@H]3C[C@@H]12` [TETRACYCLINE], with 63 µg/mL (≈ 142 µM).
Usually IC50 stands for the point on the concentration scale where inhibition reaches its midpoint. For the molecule `O=C(CCCC[C@@H]1SC[C@@H]2NC(=O)N[C@@H]21)NCCCCCCC1c2ccc(O)cc2Oc2cc(O)ccc21`, the result in assay [2] was Active. The IC50 in assay [3] is 90 µM.
For `O=C([O-])c1c(Cl)c(Cl)c(Cl)c(Cl)c1-c1c2cc(I)c(=O)c(I)c-2oc2c(I)c([O-])c(I)cc12.[Na+].[Na+]` [ROSE BENGAL SODIUM], the MIC in assay [4] was 22 µg/mL; in assay [6], 51 µg/mL; in assay [7], 21 µg/mL; in assay [8], 15 µg/mL; in [9] it was 35 µg/mL; in [10], 11 µg/mL. The figures for the MIC in assay [11] and in [12] were 13 µg/mL and 59 µg/mL, respectively. In assay [5], the IC50 was determined as 2 µM.
For `CCn1cc(C(=O)O)c(=O)c2cc(F)c(N3CCNCC3)cc21` [NORFLOXACIN], the MIC in assay [1] worked out at 250 µg/mL (≈ 783 µM).
On the same count and under the same terms, under `CC1(C)S[C@@H]2[C@H](NC(=O)[C@H](N)c3ccccc3)C(=O)N2[C@H]1C(=O)O` [AMPICILLIN] stands 1000 µg/mL (≈ 2860 µM).
Still for that read-out and setting: then `CO[C@H]1/C=C/O[C@@]2(C)Oc3c(C)c(O)c4c(O)c(c(/C=N/N5CCN(C)CC5)c(O)c4c3C2=O)NC(=O)/C(C)=C\C=C\[C@H](C)[C@H](O)[C@@H](C)[C@@H](O)[C@@H](C)[C@H](OC(C)=O)[C@@H]1C` [RIFAMPIN], with greater than 1000 µg/mL; and `NC[C@H]1O[C@H](O[C@H]2[C@H](O)[C@@H](O[C@H]3O[C@H](CO)[C@@H](O)[C@H](N)[C@H]3O)[C@H](N)C[C@@H]2N)[C@H](O)[C@@H](O)[C@@H]1O` [KANAMYCIN], with 1000 µg/mL (≈ 2060 µM).
`CC[C@H]1OC(=O)[C@H](C)[C@@H](O[C@H]2C[C@@](C)(OC)[C@@H](O)[C@H](C)O2)[C@H](C)[C@@H](O[C@@H]2O[C@H](C)C[C@H](N(C)C)[C@H]2O)[C@](C)(O)C[C@@H](C)C(=O)[C@H](C)[C@@H](O)[C@]1(C)O` [ERYTHROMYCIN]: in assay [1], the MIC is greater than 1250 µg/mL.
On to `Oc1ccc2c(c1)Oc1cc(O)ccc1C2C1CCCC1`, for which the minimum inhibitory concentration (MIC) worked out at 14 µg/mL (≈ 49.6 µM) in assay [1]; 11 µg/mL (≈ 39 µM) in assay [14]; 7 µg/mL (≈ 24.8 µM) in [6]; 14 µg/mL (≈ 49.6 µM) in [7]; 14 µg/mL (≈ 49.6 µM) in [12]. The IC50 in [13] was 35 µM; in assay [5] it was 30 µM; in assay [15], 2000 nM.
